Tests used:
[1] = molecular target: T1, Adrenergic receptor alpha-1 (Rattus norvegicus, UniProt P15823+P23944+P43140); assay: Intrinsic activity for displacement of [3H]- prazosin from Alpha-1 adrenergic receptor of rat cerebral cortex membrane in the presence of 1 nM GTP; format: tissue-based
T1 sequence (P15823 whole entry): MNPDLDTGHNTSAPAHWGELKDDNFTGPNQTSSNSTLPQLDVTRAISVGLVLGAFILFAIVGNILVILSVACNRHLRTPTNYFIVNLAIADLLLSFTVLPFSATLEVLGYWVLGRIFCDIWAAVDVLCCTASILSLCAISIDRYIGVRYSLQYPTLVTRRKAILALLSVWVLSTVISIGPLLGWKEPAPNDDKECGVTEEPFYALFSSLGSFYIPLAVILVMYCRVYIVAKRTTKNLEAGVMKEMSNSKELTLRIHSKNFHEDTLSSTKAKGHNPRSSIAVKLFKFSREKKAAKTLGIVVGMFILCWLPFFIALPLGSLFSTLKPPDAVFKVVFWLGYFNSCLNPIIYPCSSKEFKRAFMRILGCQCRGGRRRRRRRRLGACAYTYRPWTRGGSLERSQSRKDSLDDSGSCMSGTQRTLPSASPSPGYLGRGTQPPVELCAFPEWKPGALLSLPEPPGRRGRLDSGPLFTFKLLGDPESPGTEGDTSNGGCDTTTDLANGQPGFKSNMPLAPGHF
T1 sequence (P23944 whole entry): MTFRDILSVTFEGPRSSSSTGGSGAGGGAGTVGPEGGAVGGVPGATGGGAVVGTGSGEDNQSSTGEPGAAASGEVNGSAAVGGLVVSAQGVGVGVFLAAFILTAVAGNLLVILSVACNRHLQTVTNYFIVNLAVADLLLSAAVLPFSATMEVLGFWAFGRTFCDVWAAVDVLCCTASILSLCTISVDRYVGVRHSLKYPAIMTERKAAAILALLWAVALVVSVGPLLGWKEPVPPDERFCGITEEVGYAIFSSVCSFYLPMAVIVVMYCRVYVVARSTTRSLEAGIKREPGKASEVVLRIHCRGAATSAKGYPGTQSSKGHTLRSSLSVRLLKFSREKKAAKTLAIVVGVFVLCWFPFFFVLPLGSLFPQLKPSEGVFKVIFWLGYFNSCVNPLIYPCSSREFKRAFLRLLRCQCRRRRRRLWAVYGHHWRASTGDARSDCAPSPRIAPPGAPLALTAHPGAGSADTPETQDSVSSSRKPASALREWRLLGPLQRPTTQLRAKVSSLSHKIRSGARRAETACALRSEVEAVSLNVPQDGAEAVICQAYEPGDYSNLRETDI
T1 sequence (P43140 whole entry): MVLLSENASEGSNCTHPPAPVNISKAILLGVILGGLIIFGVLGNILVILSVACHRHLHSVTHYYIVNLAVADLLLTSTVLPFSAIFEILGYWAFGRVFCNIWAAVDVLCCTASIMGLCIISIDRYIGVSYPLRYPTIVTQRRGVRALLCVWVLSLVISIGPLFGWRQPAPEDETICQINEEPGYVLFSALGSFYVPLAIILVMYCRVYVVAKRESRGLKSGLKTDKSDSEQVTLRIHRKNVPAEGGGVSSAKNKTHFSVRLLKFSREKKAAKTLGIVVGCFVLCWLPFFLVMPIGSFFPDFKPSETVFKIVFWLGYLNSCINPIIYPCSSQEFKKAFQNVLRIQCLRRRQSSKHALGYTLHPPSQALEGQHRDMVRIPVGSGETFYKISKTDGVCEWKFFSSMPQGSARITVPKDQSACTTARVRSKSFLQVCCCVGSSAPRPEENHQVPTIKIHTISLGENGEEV

[2] = molecular target: T1, Adrenergic receptor alpha-1; assay: Intrinsic activity for displacement of [3H]- prazosin from Alpha-1 adrenergic receptor of rat cerebral cortex membrane in the absence of 1 nM GTP; format: tissue-based
[3] = molecular target: T2, Adrenergic receptor alpha-2 (Rattus norvegicus, UniProt P22086+P19328+P22909); assay: Binding affinity against Alpha-2 adrenergic receptor by displacing [3H]rauwolscine radioligand in rat cortex membrane; format: cell membranes, Brain
T2 sequence (P22086 whole entry): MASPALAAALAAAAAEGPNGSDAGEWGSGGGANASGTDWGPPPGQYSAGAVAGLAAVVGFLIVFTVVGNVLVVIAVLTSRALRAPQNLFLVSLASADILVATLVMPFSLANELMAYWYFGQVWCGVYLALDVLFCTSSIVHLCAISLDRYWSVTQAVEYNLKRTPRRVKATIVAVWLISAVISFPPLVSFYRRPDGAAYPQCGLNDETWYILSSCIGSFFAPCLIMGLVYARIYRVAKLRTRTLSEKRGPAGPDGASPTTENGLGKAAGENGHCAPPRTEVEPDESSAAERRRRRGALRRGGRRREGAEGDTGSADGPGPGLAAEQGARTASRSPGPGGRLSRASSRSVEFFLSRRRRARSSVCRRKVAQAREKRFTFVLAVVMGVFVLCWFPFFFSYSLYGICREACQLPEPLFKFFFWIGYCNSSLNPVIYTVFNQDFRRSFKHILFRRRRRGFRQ
T2 sequence (P19328 whole entry): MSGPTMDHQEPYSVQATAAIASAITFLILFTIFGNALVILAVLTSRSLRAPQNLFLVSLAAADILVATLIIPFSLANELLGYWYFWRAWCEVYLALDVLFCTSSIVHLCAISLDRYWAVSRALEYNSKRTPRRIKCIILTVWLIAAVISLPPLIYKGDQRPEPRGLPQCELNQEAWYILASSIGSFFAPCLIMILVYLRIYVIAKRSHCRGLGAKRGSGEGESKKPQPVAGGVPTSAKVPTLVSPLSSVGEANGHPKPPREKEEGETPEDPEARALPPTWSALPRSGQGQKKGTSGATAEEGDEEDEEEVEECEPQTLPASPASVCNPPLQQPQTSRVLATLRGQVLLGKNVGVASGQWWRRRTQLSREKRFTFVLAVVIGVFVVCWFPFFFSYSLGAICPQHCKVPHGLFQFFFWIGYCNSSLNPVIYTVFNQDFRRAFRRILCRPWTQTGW
T2 sequence (P22909 whole entry): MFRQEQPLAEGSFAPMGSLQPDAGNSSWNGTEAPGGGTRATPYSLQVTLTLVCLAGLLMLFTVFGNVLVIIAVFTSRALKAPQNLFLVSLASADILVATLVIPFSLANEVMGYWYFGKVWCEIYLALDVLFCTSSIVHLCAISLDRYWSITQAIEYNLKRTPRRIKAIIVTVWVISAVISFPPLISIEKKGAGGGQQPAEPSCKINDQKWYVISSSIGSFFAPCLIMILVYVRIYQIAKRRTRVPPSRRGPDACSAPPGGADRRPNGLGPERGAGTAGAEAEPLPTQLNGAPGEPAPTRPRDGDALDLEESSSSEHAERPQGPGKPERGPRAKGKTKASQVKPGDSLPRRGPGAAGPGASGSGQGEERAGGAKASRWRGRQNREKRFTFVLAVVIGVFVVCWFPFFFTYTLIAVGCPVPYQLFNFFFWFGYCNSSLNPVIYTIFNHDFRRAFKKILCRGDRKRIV

[4] = molecular target: T3, 5-hydroxytryptamine receptor 1A (Rattus norvegicus, UniProt P19327); assay: Binding affinity against 5-hydroxytryptamine 1A receptor by displacing [3H]8-OH-DPAT radioligand in rat cortex membrane; format: cell membranes
T3 sequence (P19327 whole entry): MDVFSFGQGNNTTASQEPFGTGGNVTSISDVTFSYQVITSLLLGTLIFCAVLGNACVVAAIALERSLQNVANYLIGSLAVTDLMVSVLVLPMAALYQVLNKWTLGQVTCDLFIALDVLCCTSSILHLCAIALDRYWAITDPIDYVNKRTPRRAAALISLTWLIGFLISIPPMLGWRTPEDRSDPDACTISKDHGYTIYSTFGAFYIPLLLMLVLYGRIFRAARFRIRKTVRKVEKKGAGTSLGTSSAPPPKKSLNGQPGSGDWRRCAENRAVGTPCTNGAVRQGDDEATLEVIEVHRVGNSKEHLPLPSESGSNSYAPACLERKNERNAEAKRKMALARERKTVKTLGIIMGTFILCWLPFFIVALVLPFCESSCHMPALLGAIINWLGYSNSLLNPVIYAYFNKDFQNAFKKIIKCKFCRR
How it was run: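 Rat cortex membranes, pre-incubated 10 min at 37 °C to remove endogenous 5-HT, stored at –80 °C, then resuspended in 50 mM Tris-HCl pH 7.4 (0.2–0.3 mg protein). GF/C filtration, scintillation counting.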

[5] = molecular target: T1, Adrenergic receptor alpha-1; assay: Binding affinity against Alpha-1 adrenergic receptor by displacing [3H]prazosin radioligand in rat cortex membrane.; format: cell membranes, Brain
[6] = molecular target: T1, Adrenergic receptor alpha-1; assay: Intrinsic activity against Alpha-1 adrenergic receptor expressed as displacement of [3H]prazosin from rat cerebral cortex membrane in the absence of 1 nM GTP; format: tissue-based
How it was run: (§1)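 [3H]prazosin competition on rat cerebral cortex membranes, run with and without GTP (1 nM in table footnote, 1 mM in text). The GTP shift is the ratio of the affinity constant with GTP to that without. Values are means ± SEM of three experiments.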

[7] = molecular target: T1, Adrenergic receptor alpha-1; assay: Intrinsic activity against Alpha-1 adrenergic receptor expressed as displacement of [3H]prazosin from rat cerebral cortex membrane in the presence of 1 nM GTP; format: tissue-based; how it was run: as §1

Row | SMILES | Ki [1] [nM] | Ki [2] [nM] | Ki [3] [nM] | Ki [4] [nM] | Ki [5] [nM] | Ki [6] [nM] | Ki [7] [nM]
1 | O=c1ccc(-n2ccnc2)nn1CCCCCCCN1CCN(c2ccccc2Cl)CC1 | 8.33 | 4.9 | 24.5 | 123 | 4.6 | – | –
2 | COc1ccccc1N1CCN(CCCCn2nc(-n3ccc4ccccc43)ccc2=O)CC1 | – | – | 20 | 253 | – | 1 | 1.6

Source: ChEMBL document CHEMBL1135543, “Alpha(1)-adrenoceptor antagonists. 4. Pharmacophore-based design, synthesis, and biological evaluation of new imidazo-, benzimidazo-, and indoloarylpiperazine derivatives” (J Med Chem, 2002)
